This is an account of results in ChEMBL document CHEMBL1156633, “Discovery of novel and long acting muscarinic acetylcholine receptor antagonists” (J Med Chem, 2008).

Each structure is given as a SMILES string. Activity calls are given as the source filed them.

In data set [1] the target is T1, Muscarinic acetylcholine receptor M1 (Homo sapiens, UniProt P11229).
T1 sequence (P11229 whole entry): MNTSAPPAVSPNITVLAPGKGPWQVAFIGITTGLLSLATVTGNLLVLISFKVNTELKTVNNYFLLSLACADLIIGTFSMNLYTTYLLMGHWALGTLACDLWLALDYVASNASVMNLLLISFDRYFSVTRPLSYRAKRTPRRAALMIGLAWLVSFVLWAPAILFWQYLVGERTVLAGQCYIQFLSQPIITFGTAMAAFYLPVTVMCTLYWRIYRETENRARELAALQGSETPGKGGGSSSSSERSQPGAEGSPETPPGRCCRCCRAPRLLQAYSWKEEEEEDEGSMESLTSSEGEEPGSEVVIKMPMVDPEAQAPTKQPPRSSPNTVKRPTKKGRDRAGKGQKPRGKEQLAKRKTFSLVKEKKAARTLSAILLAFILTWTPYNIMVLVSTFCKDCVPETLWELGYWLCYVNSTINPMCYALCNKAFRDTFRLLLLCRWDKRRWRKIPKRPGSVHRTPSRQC
Briefly: Antagonist activity at human muscarinic acetylcholine M1 receptor expressed in CHO cells assessed as inhibition of acetylcholine-induced calcium mobilization by FLIPR assay. Format: functional, cell-based. An outline of the steps:
(§1)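 Readout: inhibition of acetylcholine-mediated intracellular Ca2+ mobilization in CHO cells expressing the human receptor subtype, reported as pIC50. Values are the mean of at least two determinations, standard deviation below 0.3 unless otherwise noted.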
On the technique in general: Calcium assays in cells follow changes in intracellular calcium, usually with a dye or a luminescent sensor.

Data set [2] addresses T2, Muscarinic acetylcholine receptor M2 (Homo sapiens, UniProt P08172).
T2 sequence (P08172 whole entry): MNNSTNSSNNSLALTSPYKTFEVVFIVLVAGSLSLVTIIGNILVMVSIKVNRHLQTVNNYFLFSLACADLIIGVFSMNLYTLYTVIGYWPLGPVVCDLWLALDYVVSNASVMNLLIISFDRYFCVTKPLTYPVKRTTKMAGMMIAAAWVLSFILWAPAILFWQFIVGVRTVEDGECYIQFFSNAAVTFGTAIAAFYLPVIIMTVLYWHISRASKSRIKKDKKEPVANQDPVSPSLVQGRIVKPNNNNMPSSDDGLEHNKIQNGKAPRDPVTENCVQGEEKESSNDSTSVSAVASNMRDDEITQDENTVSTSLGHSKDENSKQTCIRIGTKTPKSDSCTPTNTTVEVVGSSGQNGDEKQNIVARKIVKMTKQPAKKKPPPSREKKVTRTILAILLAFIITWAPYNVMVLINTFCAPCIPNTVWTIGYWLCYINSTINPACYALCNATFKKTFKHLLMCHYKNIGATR
Nature of the data set: Antagonist activity at human muscarinic acetylcholine M2 receptor expressed in CHO cells coexpressed with Gqi5 assessed as inhibition of acetylcholine-induced calcium mobilization by FLIPR assay. Format: functional, cell-based. An outline of the steps: as §1

Data set [3] concerns the target T3, Muscarinic acetylcholine receptor M3 (Homo sapiens, UniProt P20309). Nature of the data set: Antagonist activity at human muscarinic acetylcholine M3 receptor expressed in CHO cells assessed as inhibition of acetylcholine-induced calcium mobilization by FLIPR assay. The data set is classed as functional, cell-based. In outline:
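Readout: inhibition of acetylcholine-mediated intracellular Ca2+ mobilization in CHO cells stably expressing human recombinant M3 receptor, reported as pIC50. Values are the mean of at least two determinations, standard deviation below 0.3 unless otherwise noted.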

The target in data set [4] is Muscarinic acetylcholine receptor M1 and M3 (Homo sapiens) (UniProt P20309+P11229). Nature of the data set: Selectivity for human muscarinic acetylcholine M3 receptor over human muscarinic acetylcholine M1 receptor. In outline:
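Ratio of M1 to M3 potency from FLIPR functional assays measuring inhibition of acetylcholine-induced intracellular Ca²⁺ mobilization. The M3 assay used CHO cells stably expressing human recombinant M3 receptor; the M1 assay is described only as a FLIPR assay. pIC50 values are the mean of at least two determinations.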

Data set [5] deals with T1, Muscarinic acetylcholine receptor M1. Briefly: Antagonist activity at human muscarinic acetylcholine M1 receptor expressed in CHO cells assessed as inhibition of acetylcholine-induced calcium mobilization by single concentration kinetic FLIPR assay. Format: functional, cell-based. Particulars: read-out: pA2 (converted). An outline of the steps:
(§2)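 CHO cells stably expressing the human recombinant muscarinic receptor subtype, in a fluorometric imaging plate reader (FLIPR) assay. Read-out is inhibition of acetylcholine-mediated intracellular Ca2+ mobilization. Results are the mean of at least two determinations.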

The target of data set [6] is T2, Muscarinic acetylcholine receptor M2. Nature of the data set: Antagonist activity at human muscarinic acetylcholine M2 receptor expressed in CHO cells coexpressed with Gqi5 assessed as inhibition of acetylcholine-induced calcium mobilization by single concentration kinetic FLIPR assay. Format: functional, cell-based. Particulars: read-out: pA2 (converted). An outline of the steps: as §2

The target of data set [7] is T3, Muscarinic acetylcholine receptor M3. Nature of the data set: Antagonist activity at human muscarinic acetylcholine M3 receptor expressed in CHO cells assessed as inhibition of acetylcholine-induced calcium mobilization by single concentration kinetic FLIPR assay. Format: functional, cell-based. Particulars: read-out: pA2 (converted). An outline of the steps: as §2

Data set [8] concerns the target T4, Substance-K receptor (Homo sapiens) (UniProt P21452).
T4 sequence (whole entry): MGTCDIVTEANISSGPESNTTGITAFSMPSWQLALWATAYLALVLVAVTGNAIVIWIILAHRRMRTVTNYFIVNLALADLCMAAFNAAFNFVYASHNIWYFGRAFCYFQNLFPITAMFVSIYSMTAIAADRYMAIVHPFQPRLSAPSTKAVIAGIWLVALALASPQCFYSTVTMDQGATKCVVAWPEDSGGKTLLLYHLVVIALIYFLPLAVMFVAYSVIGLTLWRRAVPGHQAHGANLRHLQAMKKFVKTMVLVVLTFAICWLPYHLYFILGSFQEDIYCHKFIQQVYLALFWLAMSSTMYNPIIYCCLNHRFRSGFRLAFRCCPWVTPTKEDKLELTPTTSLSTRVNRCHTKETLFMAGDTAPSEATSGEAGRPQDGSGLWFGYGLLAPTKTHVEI
Nature of the data set: Inhibition of NK2 receptor at 1 uM.

The test system of data set [9] is Cavia porcellus. Nature of the data set: Inhibition of acetylcholine-induced bronchoconstriction in conscious Dunkin-Hartley guinea pig assessed as enhanced pause at 2.5 ug, intratracheally administered as single dose after 4 hrs.
Data set [10] concerns Cavia porcellus. Nature of the data set: Inhibition of acetylcholine-induced bronchoconstriction in conscious Dunkin-Hartley guinea pig assessed as enhanced pause at 2.5 ug, intratracheally administered as single dose after 24 hrs.
Data set [11] can be described thus: Half life in Sprague-Dawley rat at 2.2 mg/kg, iv and 4.8 mg/kg, po. The data set is classed as ADME, organism-based. The conditions noted are these: in vivo.
Data set [12] is described as follows: Clearance in Sprague-Dawley rat at 2.2 mg/kg, iv and 4.8 mg/kg, po. The data set is classed as ADME, organism-based. Particulars: in vivo.
Data set [13] can be described thus: Volume of distribution at steady state in Sprague-Dawley rat at 2.2 mg/kg, iv and 4.8 mg/kg, po. The data set is classed as ADME, organism-based. Particulars: in vivo, read-out: Vdss.
The nature of data set [14]: Permeability across artificial membrane. The data set is classed as ADME. Particulars: PAMPA; read-out: permeability. For orientation: In PAMPA a lipid-coated filter parts donor from acceptor wells.
Data set [15] can be described thus: Antagonist activity at alpha1 nicotinic acetylcholine receptor. Format: functional.
The nature of data set [16]: Antagonist activity at alpha3 nicotinic acetylcholine receptor. The data set is classed as functional.
Another data set addresses Cytochrome P450 2D6 (Homo sapiens, UniProt P10635). Briefly: Inhibition of CYP2D6. The data set is classed as ADME.
In the next data set the target is Cytochrome P450 2C19 (Homo sapiens, UniProt P33261). Briefly: Inhibition of CYP2C19. The data set is classed as ADME.
For a further data set, the target named is Cytochrome P450 2C9 (Homo sapiens, UniProt P11712). Nature of the data set: Inhibition of CYP2C9. The data set is classed as ADME.
Data set [17] has as its system Mus musculus. Briefly: Inhibition of methacholine-induced bronchoconstriction in conscious BALB/c mouse at 5 ug, intranasally administered as single dose after 5 hrs 15 mins. Format: functional, organism-based. In outline:
(§3)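 Conscious mice given a single intranasal dose of 5 µg/animal, then challenged with methacholine to induce bronchoconstriction. Inhibition of bronchoconstriction was assessed at set times after dosing.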

The subject of data set [18] is Mus musculus. Nature of the data set: Inhibition of methacholine-induced bronchoconstriction in conscious BALB/c mouse at 5 ug, intranasally administered as single dose after 24 hrs. Format: functional. On the set-up: scale not given: the % may be the effect or the level left. An outline of the steps: as §3
Data set [19] relates to Mus musculus. Nature of the data set: Inhibition of methacholine-induced bronchoconstriction in conscious BALB/c mouse at 5 ug, intranasally administered as single dose after 48 hrs. Format: functional. On the set-up: scale not given: the % may be the effect or the level left. In outline:
as §3

The target in data set [20] is Muscarinic acetylcholine receptor M3 (Homo sapiens). Briefly: Selectivity for human muscarinic acetylcholine M3 receptor over human muscarinic acetylcholine M2 receptor.

Chain of Muscarinic acetylcholine receptor M1 and M3 (Homo sapiens) (P20309 whole entry, looked up, one chain of several): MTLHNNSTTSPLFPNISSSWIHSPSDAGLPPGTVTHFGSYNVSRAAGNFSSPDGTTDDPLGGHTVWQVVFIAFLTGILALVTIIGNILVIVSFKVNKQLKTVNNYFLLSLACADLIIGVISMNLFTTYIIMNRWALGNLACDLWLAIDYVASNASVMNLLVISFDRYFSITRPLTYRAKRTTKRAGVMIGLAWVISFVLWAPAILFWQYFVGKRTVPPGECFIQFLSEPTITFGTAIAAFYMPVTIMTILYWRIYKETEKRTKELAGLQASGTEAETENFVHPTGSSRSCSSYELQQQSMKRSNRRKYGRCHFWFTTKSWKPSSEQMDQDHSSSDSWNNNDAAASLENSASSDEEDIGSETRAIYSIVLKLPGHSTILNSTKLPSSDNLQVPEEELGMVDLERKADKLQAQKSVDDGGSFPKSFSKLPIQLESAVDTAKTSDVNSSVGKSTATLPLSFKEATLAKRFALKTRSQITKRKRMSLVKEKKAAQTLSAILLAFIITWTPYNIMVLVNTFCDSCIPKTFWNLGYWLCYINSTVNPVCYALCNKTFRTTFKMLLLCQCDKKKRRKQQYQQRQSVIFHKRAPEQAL
T3 sequence (P20309 whole entry): as the sequence (P20309 whole entry, looked up, one chain of several) above
Chain of Cytochrome P450 2C19 (P33261 whole entry): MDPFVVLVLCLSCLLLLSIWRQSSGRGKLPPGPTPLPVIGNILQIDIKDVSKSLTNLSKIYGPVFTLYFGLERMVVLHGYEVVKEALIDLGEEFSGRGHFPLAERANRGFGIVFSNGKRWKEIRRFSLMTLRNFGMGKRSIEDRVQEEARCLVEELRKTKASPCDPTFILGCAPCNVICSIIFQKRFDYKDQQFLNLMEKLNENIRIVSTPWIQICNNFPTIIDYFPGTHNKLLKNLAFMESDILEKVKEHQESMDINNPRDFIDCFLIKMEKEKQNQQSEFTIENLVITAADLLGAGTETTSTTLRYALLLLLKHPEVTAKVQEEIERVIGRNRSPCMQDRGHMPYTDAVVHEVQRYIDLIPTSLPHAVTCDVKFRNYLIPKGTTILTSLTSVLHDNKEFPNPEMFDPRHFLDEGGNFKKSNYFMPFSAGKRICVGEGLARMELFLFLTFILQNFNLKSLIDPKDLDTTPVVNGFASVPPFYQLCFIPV
Chain of Cytochrome P450 2C9 (P11712 whole entry): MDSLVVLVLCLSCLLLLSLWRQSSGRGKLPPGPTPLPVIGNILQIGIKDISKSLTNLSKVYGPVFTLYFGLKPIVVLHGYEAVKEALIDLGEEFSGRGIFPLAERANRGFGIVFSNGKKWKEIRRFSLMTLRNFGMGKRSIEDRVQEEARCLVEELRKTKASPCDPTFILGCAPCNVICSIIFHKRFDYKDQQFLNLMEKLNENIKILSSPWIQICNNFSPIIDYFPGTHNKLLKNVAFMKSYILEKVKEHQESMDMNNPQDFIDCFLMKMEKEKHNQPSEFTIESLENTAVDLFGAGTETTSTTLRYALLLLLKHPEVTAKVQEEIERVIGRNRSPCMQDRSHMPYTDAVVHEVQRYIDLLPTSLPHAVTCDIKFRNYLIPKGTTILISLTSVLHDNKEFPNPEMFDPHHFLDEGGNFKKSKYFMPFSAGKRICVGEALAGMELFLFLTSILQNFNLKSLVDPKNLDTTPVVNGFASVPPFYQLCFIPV
Chain of Cytochrome P450 2D6 (P10635 whole entry): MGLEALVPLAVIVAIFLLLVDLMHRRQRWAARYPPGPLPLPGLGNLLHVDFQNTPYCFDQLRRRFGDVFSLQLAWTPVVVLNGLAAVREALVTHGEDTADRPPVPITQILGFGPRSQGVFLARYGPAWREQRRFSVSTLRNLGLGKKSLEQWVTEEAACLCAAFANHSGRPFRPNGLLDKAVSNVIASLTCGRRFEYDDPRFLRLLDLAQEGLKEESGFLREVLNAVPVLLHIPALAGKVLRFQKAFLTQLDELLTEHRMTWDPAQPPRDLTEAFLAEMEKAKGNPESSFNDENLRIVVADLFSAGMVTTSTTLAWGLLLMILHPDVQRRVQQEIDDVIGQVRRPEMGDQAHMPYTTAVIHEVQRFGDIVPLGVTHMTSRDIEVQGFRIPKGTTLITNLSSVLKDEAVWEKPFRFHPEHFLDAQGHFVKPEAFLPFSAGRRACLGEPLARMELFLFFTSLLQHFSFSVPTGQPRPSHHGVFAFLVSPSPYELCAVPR

The IC50 is the concentration at which inhibition is half-maximal. `CCOC(=O)c1ccc(NC(=O)N[C@@H](Cc2ccc(O)cc2)C(=O)N[C@@H]2CCN(Cc3ccc(O)cc3)C2)cc1`: the figures for the IC50 in data set [1], in [2] and in [3] were 3980 nM, 1580 nM and 1580 nM, respectively.

Turning to `CCOC(=O)c1ccc(NC(=O)N[C@@H](Cc2ccc(O)cc2)C(=O)N[C@H]2CCN(Cc3ccc(O)cc3)C2)cc1`, the IC50 in data set [1] was 1000 nM; in [2] it was 126 nM; in data set [3], 15.8 nM. For the same molecule, the Selectivity ratio in data set [4] came to 80.

The inhibition is the percentage by which the read-out fell short of the control. Regarding `Cc1cn2cc(CNC(=O)[C@H](Cc3ccc(O)cc3)NC(=O)Nc3ccc(C(=O)OC4CCCCC4)s3)[n+](Cc3ccc4ccccc4c3)c2s1.[I-]`, the Kb in data set [5] is 0.316 nM; in data set [6], 0.2 nM; in [7] it was 0.0126 nM. In data set [4], the Selectivity ratio stood at 25. For the same molecule, the inhibition in [8] was found to be 74%. Moreover, the “inhibition (INH)” value was found to be 93% in the data set on Cavia porcellus [9] and 88% with Cavia porcellus [10].

On to `CCOC(=O)c1ccc(NC(=O)N[C@H](Cc2ccc(O)cc2)C(=O)N[C@H]2CCN(Cc3ccc(O)cc3)C2)cc1`, for which the IC50 in [1] was 12600 nM; in data set [2] it was 5010 nM; in [3], 3160 nM.

By half-life is commonly meant the time needed for the level to fall by half in the phase considered. In general, pIC50 refers to the negative decadic logarithm of the IC50, by convention in mol/L. For the molecule `CC(C)OC(=O)c1ccc(NC(=O)N[C@@H](Cc2ccc(O)cc2)C(=O)N[C@H]2CCC[N+](C)(Cc3cccc(O)c3)C2)cc1.[I-]` (stereo not given in full), the Kb in data set [6] is 1 nM. This molecule also gave a half-life in data set [11] of 1.1 h. Further, the clearance in data set [12] came out at 15 mL/min/kg. Also, the Vd in data set [13] was 0.55 L/kg. For the same molecule, in data set [14], the Papp is less than 0.3 ×10⁻⁶ cm/s. Also, the pIC50 in [15] and in [16] was 6.1 in each case. In addition, the values for the concentration for half-maximal inhibition (IC50) against Cytochrome P450 2D6, against Cytochrome P450 2C19 and on Cytochrome P450 2C9 were 3980 nM, more than 10000 nM and more than 10000 nM, respectively. Moreover, the result in the data set on Mus musculus [17] was Active. Moreover, the Activity with Mus musculus [18] is more than 80%; in the data set on Mus musculus [19], more than 30%.

As a reminder, the pA2 is the negative logarithm of the molar antagonist concentration that doubles the agonist concentration needed for the same response. Consider `Cc1cn2cc(CNC(=O)[C@H](Cc3ccc(O)cc3)NC(=O)Nc3ccc(C(=O)OC(C)C)cc3)[n+](Cc3ccc4ccccc4c3)c2s1.O=C([O-])C(F)(F)F`, for which the Kb was 0.794 nM in [5], 1.58 nM in data set [6] and 0.0251 nM in [7]. The pA2 in [20] stood at 10.6. Besides, the Selectivity ratio in data set [4] amounted to 30. Also, in the data set with Mus musculus [17], the result was Active. Besides, the figures for the Activity with Mus musculus [18] and with Mus musculus [19] were more than 80% and more than 60%, respectively.

Consider `CCOC(=O)c1ccc(NC(=O)N[C@@H](Cc2ccc(O)cc2)C(=O)NC2CCN(Cc3ccc(O)cc3)C2)cc1` (stereo not given in full), for which the IC50 in data set [1] was 2000 nM; in [2], 158 nM; in data set [3] it was 20 nM. Also, the Selectivity ratio in data set [4] amounted to 100.

Take `CCOC(=O)c1ccc(NC(=O)N[C@H](Cc2ccc(O)cc2)C(=O)N[C@@H]2CCN(Cc3ccc(O)cc3)C2)cc1`: the IC50 in data set [1], in data set [2] and in [3] was 20000 nM in each case.
